In ChEMBL document CHEMBL1126822, “7 alpha-Methyl- and 11 beta-ethoxy-substitution of [125I]-16 alpha-iodoestradiol: effect on estrogen receptor-mediated target tissue uptake” (J Med Chem, 1993) one finds ID/g data, which are given here for two compounds.

Common to all, as to details: in vivo
Data set [1] relates to Rattus norvegicus. Put plainly: Tissue uptake (plasma) of [125I]- after administration of [125I]-labeled compound to immature female rats (n=4) in the absence of 60 microg coinjected estradiol after 5 hours. It is filed as ADME, organism-based. In short, it runs like this: (§1)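 Immature female Fischer rats, 24 days old, 55-60 g, unanesthetized in retention cages, got HPLC-purified n.c.a. 125I-labeled steroid (3 μCi, 111 kBq) by lateral tail vein. Dose was given in 200 μL saline with 9% ethanol and 1% Tween-80. Deep ether anesthesia, axillary artery cut; tissues KCl-washed, blotted, weighed, gamma-counted as % ID/g; variation as small-sample-corrected %CV.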

Data set [2] concerns Rattus norvegicus. Put plainly: Tissue uptake (plasma) of [125I]- after administration of [125I]-labeled compound to immature female rats (n=5) in the absence of 60 microg coinjected estradiol after 1 hour. It is filed as ADME, organism-based. The procedure, abridged: as §1
The test system of data set [3] is Rattus norvegicus. Description: Tissue uptake (plasma) of [125I]- after administration of [125I]-labeled compound to immature female rats (n=3) in the absence of 60 microg coinjected estradiol after 0.5 hours. It is filed as ADME, organism-based. In short, it runs like this: (§2)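 Immature female Fischer rats, 24 days old, 55-60 g, unanesthetized in retention cages, given HPLC-purified 125I-labeled steroid (3 μCi, 111 kBq) via lateral tail vein in 200 μL of 9% ethanol-saline with 1% Tween-80. The blocking group was coinjected with 60 μg unlabeled estradiol and sampled at 1 h. Animals were killed under ether at 0.5-24 h. Tissues were KCl-washed, blotted, weighed and gamma-counted. Results are % ID/g, with variation as small-sample-corrected %CV.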

Data set [4] concerns Rattus norvegicus. Description: Tissue uptake (plasma) of [125I]- after administration of [125I]-labeled compound to immature female rats (n=3) in the absence of 60 microg coinjected estradiol after 24 hours. It is filed as ADME, organism-based. In short, it runs like this:
as §2

Data set [5] deals with Rattus norvegicus. Put plainly: Tissue uptake (uterus) of [125I]- after administration of [125I]-labeled compound to immature female rats (n=3) in the absence of 60 microg coinjected estradiol after 24 hours. It is filed as ADME, organism-based. In short, it runs like this: as §1
For data set [6], the system named is Rattus norvegicus. Put plainly: Tissue uptake (plasma) of [125I]- after administration of [125I]-labeled compound to immature female rats (n=3) in the presence of 60 microg coinjected estradiol after 1 hour. The format is ADME, organism-based. The procedure, abridged: as §2
In data set [7] the test system is Rattus norvegicus. Put plainly: Tissue uptake (kidneys) of [125I]- after administration of [125I]-labeled compound to immature female rats (n=4) in the absence of 60 microg coinjected estradiol and 5 hours. It is filed as ADME, organism-based, Kidney. In short, it runs like this: as §2
Data set [8] deals with Rattus norvegicus. Put plainly: Tissue uptake (brain) of [125I]- after administration of [125I]-labeled compound to immature female rats (n=5) in the absence of 60 microg coinjected estradiol after 1 hour. It is filed as ADME, organism-based. The procedure, abridged: as §2
Data set [9] concerns Rattus norvegicus. Put plainly: Tissue uptake (brain) of [125I]- after administration of [125I]-labeled compound to immature female rats (n=3) in the absence of 60 microg coinjected estradiol after 24 hours. It is filed as ADME, organism-based. In short, it runs like this:
as §2

The subject of data set [10] is Rattus norvegicus. Description: Tissue uptake (brain) of [125I]- after administration of [125I]-labeled compound to immature female rats (n=4) in the absence of 60 microg coinjected estradiol after 2 hours. The format is ADME, organism-based. In short, it runs like this:
as §2

The test system of data set [11] is Rattus norvegicus. Put plainly: Tissue uptake (brain) of [125I]- after administration of [125I]-labeled compound to immature female rats (n=4) in the absence of 60 microg coinjected estradiol after 5 hours. The format is ADME, organism-based. The procedure, abridged: as §2
Data set [12] relates to Rattus norvegicus. Description: Tissue uptake (blood) of [125I]- after administration of [125I]-labeled compound to immature female rats (n=3) in the absence of 60 microg coinjected estradiol after 24 hours. It is filed as ADME, organism-based. In short, it runs like this: as §2

As to `C[C@@H]1Cc2cc(O)ccc2[C@H]2CC[C@]3(C)[C@@H](O)[C@H](I)C[C@H]3[C@H]12`, the ID/g is 0.41% in the data set with Rattus norvegicus [1]; 0.58% with Rattus norvegicus [2]; 0.68% in the data set with Rattus norvegicus [3]; 0.04% in the data set on Rattus norvegicus [4]; 1.64% in the data set with Rattus norvegicus [5]; 0.51% in the data set on Rattus norvegicus [6].

`CCO[C@H]1C[C@]2(C)[C@@H](O)[C@H](I)C[C@H]2[C@@H]2CCc3cc(O)ccc3[C@H]21`: the ID/g in the data set with Rattus norvegicus [7] is recorded as 0.91%; with Rattus norvegicus [8] it was 0.39%; with Rattus norvegicus [9] it was 0.04%; with Rattus norvegicus [10], 0.25%; in the data set with Rattus norvegicus [11] it was 0.14%; in the data set with Rattus norvegicus [12], 0.17%.
